Measurements taken from ChEMBL document CHEMBL2203019, “Cytotoxic cyclic depsipeptides from the Australian marine sponge Neamphius huxleyi” (J Nat Prod, 2012).
Structures can show the parent of a compound that is named as a salt. Activity calls are given as the source filed them. The calls are words filed in the database; no cut-off is given here.

How the values were obtained:
PC-3 = assay: Cytotoxicity against human PC3 cells after 72 hrs by alamar blue assay; assay type: functional, cell-based; conditions: PC-3, 72 h
How it was run: (§1)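 Cells were grown in RPMI with 10% FBS and penicillin/streptomycin (37 °C, 5% CO2). Plates held 1000 cells/well and were left overnight to adhere. Compounds were given for 72 h over 10 concentrations from 100 μM to 3 nM final, with 1% DMSO. Viability was read with Alamar blue at 10% final for 24 h (fluorescence ex 535/em 590 nm). Each concentration was run in triplicate. IC50 was fitted by nonlinear regression, as mean ± SD of two experiments. Vincristine served as positive control.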

HeLa = assay: Cytotoxicity against human HeLa cells after 72 hrs by alamar blue assay; assay type: functional, cell-based; how it was run: as §1
A549 [1] = assay: Cytotoxicity against human A549 cells assessed as cell index at 100 nM after 72 hrs by alamar blue assay; assay type: functional, cell-based; conditions: in the assay text read “xCelligence impedance assay” for “alamar blue assay”
How it was run: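 Real-time impedance (cell index) was recorded on an xCelligence system. A549 cells were seeded at 4000/well, settled 30 min at room temperature, then recorded at 37 °C, 5% CO2. Next day, half the medium was swapped for medium holding 2× compound. Vehicle was 1% DMSO. Runs were in triplicate, in two independent experiments. Readings were taken every minute for 2 h, then hourly to 72 h.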

LNCaP = assay: Cytotoxicity against human LNCAP cells after 72 hrs by alamar blue assay; assay type: functional, cell-based; how it was run: as §1
NFF = assay: Cytotoxicity against human NFF cells after 72 hrs by alamar blue assay; assay type: cell-based
How it was run: (§2)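 Cells were kept in DMEM with 10% FBS and penicillin/streptomycin at 37 °C and 5% CO2. 1000 cells/well adhered overnight, then were exposed for 72 h to a 10-point series from 100 μM to 3 nM final (1% DMSO). Alamar blue was added to 10% final for 24 h, and fluorescence was read at ex 535/em 590 nm. Triplicates were run. IC50 came from nonlinear regression, as mean ± SD of two independent experiments. Vincristine was the positive control.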

[2] = Cytotoxicity against human HEK cells after 72 hrs by alamar blue assay; assay type: cell-based; conditions: HEK293, 72 h; how it was run: as §2
A549 [3] = assay: Cytotoxicity against human A549 cells after 72 hrs by alamar blue assay; assay type: functional, cell-based; conditions: A549, 72 h; how it was run: as §2
A549 [4] = assay: Cytotoxicity against human A549 cells assessed as cell proliferation at 100 nM after 48 hrs by confocal microscopic analysis

SMILES | IC50 (PC-3) [nM] | IC50 (HeLa) [nM] | Activity (A549 [1]) | IC50 (LNCaP) [nM] | IC50 (NFF) [nM] | IC50 [2] [nM] | IC50 (A549 [3]) [nM] | Activity (A549 [4])
CCC(C)C[C@@H](C)[C@@H](O)[C@@H](C)C(=O)N[C@@H](CC(N)=O)C(=O)N[C@@H](CCCNC(=N)N)[C@@H](O)[C@@H](O)C(=O)NC(C(=O)N[C@H]1C(=O)N[C@H]([C@H](C)O)C(=O)N[C@H](CCCNC(=N)N)C(=O)N[C@@H](CC(C)C)C(=O)N(C)[C@@H](CCC(N)=O)C(=O)N[C@H]([C@H](OC)c2ccc(O)cc2)C(=O)N2CCCC[C@H]2C(=O)O[C@@H]1C)C(C)C(C)C(N)=O (relative stereo) | 130 | 210 | inactive | 110 | 150 | 88 | 91 | inactive
CO[C@H](c1ccc(O)cc1)[C@H]1NC(=O)[C@H](CCC(=O)O)N(C)C(=O)[C@H](CC(C)C)NC(=O)[C@@H](CCCNC(=N)N)NC(=O)[C@@H]([C@H](C)O)NC(=O)[C@H](NC(=O)C(NC(=O)[C@H](O)[C@H](O)[C@H](CCCNC(=N)N)NC(=O)[C@H](CC(N)=O)NC(=O)[C@H](C)[C@H](O)[C@H](C)CC(C)C)C(C)C(C)C(N)=O)[C@@H](C)OC(=O)[C@@H]2CCCCN2C1=O (relative stereo) | 110 | 170 |  | 190 | 260 | 160 | 131 | 
CO[C@H](c1ccc(O)cc1)[C@H]1NC(=O)[C@H](CCC(N)=O)N(C)C(=O)[C@H](CC(C)C)NC(=O)[C@@H](CCCNC(=N)N)NC(=O)[C@@H]([C@H](C)O)NC(=O)[C@H](NC(=O)C(NC(=O)[C@H](O)[C@H](O)[C@H](CCCNC(=N)N)NC(=O)[C@H](CC(N)=O)NC(=O)[C@H](C)[C@H](O)[C@H](C)CC(C)C)C(C)C(C)C(N)=O)[C@@H](C)OC(=O)[C@@H]2CCCCN2C1=O (relative stereo) | 170 | 110 |  | 230 | 370 | 200 | 130 | 
CC[C@]1(O)C[C@H]2CN(CCc3c([nH]c4ccccc34)[C@@](C(=O)OC)(c3cc4c(cc3OC)N(C=O)[C@H]3[C@@](O)(C(=O)OC)[C@H](OC(C)=O)[C@]5(CC)C=CCN6CC[C@]43[C@@H]65)C2)C1 [VINCRISTINE SULFATE] | 15 | 36 |  | 6.1 | 17 | 31 | 20 | 
